Screening results deposited in PubChem BioAssay by several laboratories.
An excerpt weighted towards active compounds, which were near 3.7% of everything screened.
GAA850 FXN act – activators of GAA850 frataxin (FXN) promoter. HEK293 lucGAA850 FXN promoter luciferase reporter, 24 h; percent of 10 µM SAHA response. activation, % at 6 µM. hit rate 0.56% among 360,000. AID 540364;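 active = activation above the average of all compounds screened plus 3 SD, cutoff fixed separately per campaign, cut at about 7.5% in these data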;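 also: 0% = DMSO wells and 100% = 10 µM SAHA wells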
AHR act – activators of human aryl hydrocarbon receptor | P35869 | AHR-responsive luciferase reporter cells, luminescence | activation, % at 5 µM | hit rate 2.5% among 320,000; in the data active = activation above about 47%;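 also: 0% = vehicle wells and 100% = reference agonist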
JMJD2C inh – blocks human GASC-1 demethylase activity; AID 2099; inhibition, % at 2.35 µM; GST-JMJD2C(1-420) H3K9me3 demethylation, DELFIA europium; Q9H3R0; hit rate 0.069% among 330,000;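 active = more than half of a compound's replicate wells show inhibition beyond 50%, single wells judged on their own value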;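 also: signal counts dimethyl H3K9 product captured on neutravidin plate; 0% = median of DMSO wells and 100% = 0.3 times that DMSO median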
Target sequence (Q9H3R0 1-420 limits assumed): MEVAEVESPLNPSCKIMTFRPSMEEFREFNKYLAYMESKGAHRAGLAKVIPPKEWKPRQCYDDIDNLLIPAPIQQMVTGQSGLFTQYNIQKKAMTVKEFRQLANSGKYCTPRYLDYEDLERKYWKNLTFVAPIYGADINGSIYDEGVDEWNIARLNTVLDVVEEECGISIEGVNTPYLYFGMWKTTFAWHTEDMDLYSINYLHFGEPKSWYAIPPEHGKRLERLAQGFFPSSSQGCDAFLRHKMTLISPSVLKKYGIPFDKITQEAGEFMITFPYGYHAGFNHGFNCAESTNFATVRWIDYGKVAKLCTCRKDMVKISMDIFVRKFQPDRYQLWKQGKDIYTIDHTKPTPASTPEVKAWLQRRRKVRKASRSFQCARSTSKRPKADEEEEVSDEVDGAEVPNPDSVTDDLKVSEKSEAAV
SR-BI DiI inh – mouse SR-BI HDL lipid transfer inhibition. Q61009. ldlA[mSR-BI] CHO cells, DiI-HDL uptake fluorescence, 3 h. inhibition, % at 12.5 µM. hit rate 0.96% among 320,000;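 active = mean replicate inhibition of at least 70% and a set share of replicates each scoring 70 or more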;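 also: 0% = median of neutral control wells and 100% = median of positive control wells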
SR-BI uptake up – SR-BI HDL lipid transfer activation | CHO ldlA[mSR-BI] cells, DiI-HDL uptake fluorescence, 3 h; 100 = double the neutral-control signal | activation, % at 12.5 µM | hit rate 0.096% among 320,000 | AID 504775;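 active = mean replicate activation of at least 60% and every replicate at or above 60%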;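 also: 0% = median plate neutral-control signal and 100% = twice that signal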
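system = CHO ldlA[mSR-BI] cells, LDL receptor-null, SR-BI overexpressing | medium = Ham's F12 with 0.5% BSA, HEPES 25 mM, pH 7.4 | probe or stimulus = DiI-HDL 10 µg/mL | compound dosing = single-point compound dose | incubation = compound exposure 3 h, 37 °C | technique = DiI fluorescence, bottom read | read-out = cell-associated DiI fluorescence as measure of HDL uptake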
The depositor's hits bear a star; i = inactive; · = no result given.

SMILES | GAA850 FXN act | AHR act | JMJD2C inh | SR-BI DiI inh | SR-BI uptake up
Cc1ccc(-n2[nH]c(=O)c3cccnc32)cc1 | -4 | 64* | 1 | -21 | 21
COc1ccc2[nH]c(=O)c(CN(c3ccc(C)c(C)c3)S(C)(=O)=O)cc2c1 | 1 | 2 | 0 | -7 | 7
CCn1cc(-c2ccccc2)c(C(=O)O)c1-c1ccc(OC)cc1 | 0 | 58* | 4 | -33 | 33
O=C(NNC(=O)c1cccc2ccccc12)c1ccccc1O | 2 | 22 | 3 | 50 | -50
CC(C(=O)Nc1sc2c(c1C#N)CCCCC2)N1C(=O)c2ccccc2C1=O (configuration not stated) | 2 | 2 | 15 | -9 | 9
CC1(C(=O)NS(=O)(=O)c2ccccc2)CCN1C(=O)CC1CC1 (configuration not stated) | 1 | · | · | · | ·
CN(C)c1ccc(/C=C2/NC(=O)NC2=O)cc1 | 1 | 108* | -2 | -15 | 15
Nc1c(C(=O)Nc2ccc(F)cc2)nnn1-c1cccc(C(F)(F)F)c1 | 2 | -5 | -3 | 42 | -42
Cc1ncc(CO)c(/C=N/NC(=O)c2ccc(Br)cc2)c1O | · | 16 | -12 | · | ·
COc1ccccc1NS(=O)(=O)c1cc([N+](=O)[O-])ccc1N/N=C/c1c[nH]c2ccccc12 | -2 | 16 | 43 | 83* | -83
CC(C)CC(=O)N1CCN(c2ccc([N+](=O)[O-])c(NCc3ccccc3)c2)CC1 | 1 | 48* | 8 | 66 | -66
Cn1nc(C(=O)Nc2ccc(Cl)cc2)cc1C(=O)Nc1ccc(Cl)cc1 | -1 | 72* | -2 | · | ·
Cc1ccc(C(=O)NC(=S)NNC(=O)c2ccccc2O)cc1 | 1 | 2 | 2 | 112* | -112
CCOC(=O)c1c(C)n(C)c2cc(-c3cccc(C(F)(F)F)c3)c(O)cc12 | 2 | 49* | -1 | 21 | -21
COc1ccc(NC(=O)Nc2nnc(-c3ccccc3F)s2)cc1 | -1 | 71* | 8 | 15 | -15
Oc1[nH]c2ccccc2c1N=Nc1ccccn1 | 5 | · | · | -3 | 3
Cc1ccc(C)c(-n2cc(CN3CCCN(C=O)CC3)c(-c3ccccc3)n2)c1 | 3 | 10 | 14 | · | ·
COc1ccc(NC(=O)c2c(NC(=O)CNCc3ccco3)sc3c2CCC3)cc1 | -1 | 53* | -16 | 39 | -39
Cc1ccc(CN2CCN(C(=O)CCC(=O)Nc3nnc(C(C)C)s3)CC2)c(C)c1 | -1 | -3 | -1 | 22 | -22
CCc1cccc(C)c1NC(=O)COC(=O)c1cc([N+](=O)[O-])ccc1N1CCOCC1 | -1 | 1 | -2 | 72* | -72
COc1ccc(C)cc1NC(=O)COC(=O)CCC(=O)c1cccs1 | -1 | 1 | 9 | -27 | 27
Cc1cc(C(=O)N[C@H](c2ccccc2)[C@@]2(C)C[C@@H]2[C@@H](C)C(=O)Nc2ccc3ccccc3c2)n(C)n1 | -1 | 9 | 6 | -9 | 9
COc1ccccc1N1CC(C)(C)C(=O)N(C(=O)c2ccc(C)cc2)C1=S | 1 | 0 | 1 | -5 | 5
CCOP(=O)(OCC)/C(=C/N1CCCCC1)NC(=O)c1ccccc1 | -1 | 64* | -3 | -16 | 16
Cc1nc2ccc(F)cc2cc1C(=O)Nc1cccc(Cl)c1C | 2 | 107* | 16 | -7 | 7
SMILES | GAA850 FXN act | AHR act | JMJD2C inh | SR-BI DiI inh | SR-BI uptake up
CC(=O)Nc1nc(CC(=O)c2ccccc2)cs1 | 2 | 58* | 3 | 9 | -9
O=C(c1ccc(COc2ccccc2Br)cc1)N1CCCCCC1 | 4 | -1 | 28 | 24 | -24
O=C1Nc2ccccc2C1=Nc1ccc2[nH]c3ccccc3c2c1 | 1 | · | · | -5 | 5
O=C(CSc1nnc(-c2ccccc2O)n1Cc1ccccc1)NNC(=O)c1ccccc1O | 3 | 20 | 5 | 88* | -88
O=C(N/N=C/c1cccnc1)c1ccc([N+](=O)[O-])cc1 | -5 | 9 | -1 | -3 | 3
CCn1ncc(C(=O)Nc2cccc(Cl)c2)c1C | 4 | 79* | -9 | -7 | 7
c1ccc(-c2cc(-c3nc4ccccc4[nH]3)c3ccccc3n2)cc1 | 3 | 52* | -1 | 31 | -31
CCN(CC(=O)NCC1CCCO1)S(=O)(=O)c1ccc(Cl)cc1 (configuration not stated) | 1 | 3 | 50* | -9 | 9
O=C(NN=C1CCCCC1)c1ccccc1-n1cccc1 | 1 | 48* | -9 | 5 | -5
Cn1c(C(C#N)C(=O)c2ccco2)nc2ccccc21 (configuration not stated) | 6 | 77* | -8 | · | ·
COc1cc(C(=O)NCC(=O)N/N=C/c2cccnc2)cc(OC)c1OC | 1 | 0 | -21 | · | ·
CCCOc1ccc(-c2c(C(=O)N/N=C/c3ccc(OCC)cc3)nnn2-c2nonc2N)cc1 | 2 | 2 | 2 | 62 | -62
CCc1ccccc1NC(=O)c1sc2nc(C)cc(C)c2c1N | 1 | 67* | -21 | 21 | -21
C=CCNC(=O)Cc1c(OC)ccc2cc(Br)ccc12 | 0 | 6 | 5 | 38 | -38
O=c1[nH]c(=O)n(Cc2ccc(Oc3ccccc3)cc2)cc1Br | 3 | 1 | 7 | -24 | 24
Cn1c(CNc2ccc(Cl)cc2)nnc1SCC#N | 2 | 59* | 2 | 1 | -1
Cc1nn(-c2ccccc2)c(N)c1N=Nc1ccc2ccccc2c1 | 5 | 155* | -7 | 47 | -47
O=C(NCCCN1CCOCC1)c1cc(-c2ccc(Br)cc2)nc2ccccc12 | 0 | 75* | 3 | 36 | -36
COc1ccc(OC)c(-c2cc(C(=O)NCc3ccco3)no2)c1 | 1 | 14 | 6 | 81* | -81
COc1ccc([C@@H]2[C@@H]3C(=O)N(C(C)(C)C)C(=O)[C@@H]3[C@]3(Cc4ccccc4)C(=O)N(c4ccc(OC)cc4)C(=O)N23)cc1 | 0 | 1 | 14 | -27 | 27
O=C(CSc1nnc(-c2ccccc2)n1Cc1ccccc1)NNC(=O)c1ccccc1O | -1 | 0 | 14 | 30 | -30
Nc1nnc(SCC(=O)c2ccc3ccccc3c2)s1 | · | 48* | 2 | -8 | 8
Oc1ccccc1/C=C/c1noc(-c2ccccc2O)n1 | 4 | 66* | -10 | 13 | -13
O=C(Nc1ccc2c(c1)OCO2)c1cc(-c2cccnc2)nc2ccccc12 | 0 | 47* | -18 | 45 | -45
O=C(NNc1c2ccccc2nc2ccccc12)c1ccc(O)cc1O | 2 | 4 | 7 | 43 | -43
Cc1ccc(Nc2c(-c3ccc(C)o3)nc3cnccn23)cc1 | 4 | 18 | 2 | 26 | -26
COc1cccc(-c2cc(C(F)(F)F)c3c(N)c(C#N)sc3n2)c1 | · | 55* | 0 | · | ·
